# This is a sample that favours compounds with a hit; in the whole collection about 5.8% have one here.
# T cruzi growth-1: T. cruzi proliferation inhibition | T. cruzi beta-gal in NIH3T3, GalScreen luminescence, 90 h | inhibition, % at 8.34 µM | 5.9% of 77,000 active | AID 624255;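 active means mean inhibition above about 93%, with at least 55% of replicates each passing it, limit read from the data, passing the limit was not always enough; inconclusive means only one of those two conditions holds; inactive means neither condition holds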
# IDH1 mut inh: IDH1 R132H (human) inhibition; 0.18% of 70,000 active; IDH1 R132H reductase, diaphorase/resazurin fluorescence, 60 min; inhibition, % at 10 µM; in the data active means inhibition above about 34%; inconclusive means no clear call, values can overlap the other calls; inactive means below about 11%
# Target sequence (O75874 whole entry R132H): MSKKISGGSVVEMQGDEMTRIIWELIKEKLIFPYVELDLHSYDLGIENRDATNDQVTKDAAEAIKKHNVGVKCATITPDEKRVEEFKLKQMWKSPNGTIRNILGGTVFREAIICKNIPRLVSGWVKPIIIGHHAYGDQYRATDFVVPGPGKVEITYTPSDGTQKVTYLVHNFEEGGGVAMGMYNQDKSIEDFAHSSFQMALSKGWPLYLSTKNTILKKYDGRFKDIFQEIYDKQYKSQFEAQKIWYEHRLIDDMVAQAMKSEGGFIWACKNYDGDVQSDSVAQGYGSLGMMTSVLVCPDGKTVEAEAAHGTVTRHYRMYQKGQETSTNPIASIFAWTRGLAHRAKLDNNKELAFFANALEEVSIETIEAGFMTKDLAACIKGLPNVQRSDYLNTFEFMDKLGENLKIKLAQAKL
# KDM4C inh: blocks human GASC-1 (KDM4C) demethylase activity; Q9H3R0; GST-KDM4C 2-372, H3K9me3 peptide, LANCE TR-FRET; inhibition, % at 12.5 µM; 0.15% of 96,000 active; AID 720574;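 active means mean replicate inhibition above about 25%, with at least 55% of replicates also reaching it, limit read from the data, passing the limit was not always enough; inconclusive means only one of those two conditions met; inactive means neither condition met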
#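 Assay system: GST-GASC-1 enzyme fragment 2-372 | Amount: 10 nM enzyme | Medium: HEPES buffer, pH 7.5, plus ascorbate | Reagent: H3K9me3 peptide substrate, Fe(II), 2-oxoglutarate | Doses: Single-point compound screen | Incubation: 30 min demethylation and 1 h detection at room temperature | Measured by: LANCE TR-FRET, excitation 340 nm, emissions 618 and 671 nm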
# Pf Dd2 inh: inhibitors of Plasmodium falciparum Dd2 growth. P. falciparum Dd2 growth, SYBR Green, 72 h; stronger effect = lower value. activity change, % at 10 µM. 2.3% of 94,000 active. AID 1159554; in the data active means activity change below about -80%; inconclusive means no clear call, values can overlap the other calls
# T cruzi growth-2: inhibitors of T. cruzi proliferation; inhibition, % at 8.35 µM; T. cruzi beta-gal in NIH3T3, GalScreen luminescence, 90 h; shares compounds with T cruzi growth-1; AID 651739; 72% of 5,600 active;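 active means mean replicate inhibition above about 95% and at least 55% of replicates individually reaching it, limit read from the data; inconclusive means only one of the two criteria is met; inactive means neither criterion is met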
# T cruzi growth-3: blocks T. cruzi growth in NIH3T3 host cells. shares compounds with T cruzi growth-1. T. cruzi beta-gal in NIH3T3, GalScreen luminescence, 90 h. inhibition, % at 2.09 µM. 21% of 5,600 active. AID 651740;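 active means mean inhibition above about 95%, with at least 55% of replicates also reaching it, limit read from the data; inconclusive means meets just one of the two conditions; inactive means meets neither condition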
# NIH3T3 tox: cytotoxicity in mouse NIH/3T3 fibroblasts. shares compounds with T cruzi growth-1. NIH/3T3 viability, CellTiter-Glo ATP luminescence, 90 h. cytotoxicity (signal decrease), % at 8.35 µM. 14% of 5,600 active;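 active means mean signal decrease across replicates above about 35% based on untreated-well scatter, with enough replicates individually passing, limit read from the data; inconclusive means no rule stated though some were filed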
# NIH3T3 tox 2: kills mouse NIH/3T3 fibroblasts; shares compounds with T cruzi growth-1; NIH/3T3 viability, CellTiter-Glo ATP luminescence, 90 h; 56% of 5,600 active; inhibition, % at 24.9 µM;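 active means mean loss of cell viability signal at or above a set limit, and enough replicates individually reaching it; inconclusive means meets only the mean limit or only the replicate share; inactive means meets neither condition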
# Hits are given with their value; - = inactive; ? = inconclusive; . = no result shown.
SMILES,T cruzi growth-1,IDH1 mut inh,KDM4C inh,Pf Dd2 inh,T cruzi growth-2,T cruzi growth-3,NIH3T3 tox,NIH3T3 tox 2
Cc1ccc(S(=O)(=O)Nc2ccc3c(c2)C(=O)N([C@@H](C)CO)C[C@H](C)[C@@H](CN(C)S(=O)(=O)c2ccc(C)cc2)OCCCC[C@H](C)O3)cc1,106,.,-,-,108,-,-,-
O=C(c1ccc(F)cc1)N1CCCCN2[C@H](CO)[C@H](c3ccc(C#CC4(O)CCCC4)cc3)[C@H]2C1,105.9,.,-,-,-,-,-,-
COc1ccc(NC(=O)N(C)C[C@H]2Oc3cc(-c4ccc(C)cc4)ccc3S(=O)(=O)N([C@H](C)CO)C[C@H]2C)cc1,102.0,-,-,-,103.5,-,-,-
COc1cc(Cl)c(C(Nc2ccccn2)c2cc(Cl)c3cccnc3c2O)cc1OC (stereo unspecified),.,-,.,.,.,.,.,.
C[C@H]1CCCCO[C@H](CN(C)C(=O)Nc2ccc(C(F)(F)F)cc2)[C@@H](C)CN([C@@H](C)CO)C(=O)c2cc(N(C)C)ccc2O1,99.2,.,-,-,100.1,-,-,-
C[C@H](CO)N1C[C@H](C)[C@H](CN(C)S(=O)(=O)c2ccc(F)cc2)OCCCC[C@H](C)Oc2ccc(NC(=O)Cc3ccccc3)cc2C1=O,-,-,-,-,.,.,.,.
CCn1c(SCC(=O)Nc2cccc(Cl)c2C)nnc1-c1ccc(Br)cc1,.,-,.,.,.,.,.,.
CN(C)C(=O)c1ccc(-c2ccc([C@@H]3[C@H](CO)N4CCCCN(C(=O)C5CCC5)C[C@@H]34)cc2)cc1,106,.,.,-,103,?,-,-
CC(=O)C(C)Sc1ncnc2sc(-c3ccccc3)cc12 (stereo unspecified),.,-,.,.,.,.,.,.
C[C@@H]1CCCCO[C@@H](CN(C)S(=O)(=O)c2cccs2)[C@@H](C)CN([C@@H](C)CO)C(=O)c2cc(NC(=O)Nc3ccc(F)cc3)ccc2O1,-,-,-,-,.,.,.,.
CO[C@H]1CN(C)C(=O)c2cc(NS(=O)(=O)c3cccc(F)c3)ccc2OC[C@@H](C)N(Cc2cc(F)ccc2F)C[C@H]1C,?,-,-,-,111,-,-,52
COCC(=O)N1CCCCN2[C@H](CO)[C@H](c3ccc(-c4ccc(C)cc4)cc3)[C@H]2C1,102,.,-,-,-,-,-,29
Cc1cc(C)c(NC(=O)CN(C)S(=O)(=O)c2ccccc2)c(C)c1,.,-,.,.,.,.,.,.
C[C@@H]1CN([C@@H](C)CO)S(=O)(=O)c2ccc(-c3cccc(F)c3)cc2O[C@H]1CN(C)S(=O)(=O)c1ccc(F)cc1,113,.,-,-,101,108,49,48
CCC(=O)N1CCCCN2[C@H](C1)[C@@H](c1ccc(C#Cc3ccccc3)cc1)[C@@H]2CO,-,.,-,-,.,.,.,.
COc1ccc(NC(=O)Nc2ccc3c(c2)C(=O)N([C@@H](C)CO)C[C@H](C)[C@H](CN(C)C(=O)Nc2ccc(C(F)(F)F)cc2)OCCCC[C@H](C)O3)cc1,?,-,-,-,104,112,-,-
CCc1ccccc1NC(=O)CSc1ncnc2sc(C)c(C)c12,.,-,.,.,.,.,.,.
COc1ccc(S(=O)(=O)N(C)C[C@H]2Oc3cc(-c4cccc(F)c4)ccc3S(=O)(=O)N([C@H](C)CO)C[C@@H]2C)cc1,.,-,-,-,.,.,.,.
C=CCNC(=O)[C@@H]1[C@H]2C(=O)O[C@H](c3ccccc3)[C@H](c3ccccc3)N2[C@H](c2ccc(OCCO)cc2)[C@@]12C(=O)N(C(=O)OCCOC)c1ccc(C#CCC(C(=O)OC)C(=O)OC)cc12,.,-,.,.,.,.,.,.
CN1c2ccc(-c3ccc(F)cc3)cc2[C@@H]2[C@@H](CCN2C(=O)C2CCOCC2)[C@@H]1CO,98,.,-,-,106,-,-,-
Cc1cccc(NC(=O)CSc2nc3sc4c(c3c(=O)[nH]2)CCCC4)c1,.,-,.,.,.,.,.,.
CCCNC(=O)C[C@H]1CC[C@H]2[C@@H](COC[C@H](O)CN2C(=O)Nc2ccccc2OC)O1,117.4,.,-,-,97.4,-,-,-
